From ChEMBL document CHEMBL4251598, “Development of novel bis-pyrazole derivatives as antitumor agents with potent apoptosis induction effects and DNA damage” (Eur J Med Chem, 2018)
Calls of active or inactive are those of the source.

Experiments:
SMMC-7721 [1] = experiment: Induction of apoptosis in human SMMC7721 cells assessed as reduction in Bcl2 expression after 72 hrs by Western blot analysis; format: functional, cell-based
How it was run: (§1)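 Sub-confluent SMMC-7721 cells treated with vehicle, compound or ADM at indicated concentrations for 72 h. Lysed on ice in NP-40/deoxycholate/SDS buffer with PMSF and leupeptin. Up to 50 µg protein run on SDS-PAGE, transferred to PVDF and probed with specific antibodies; ECL detection. Bands quantified by densitometry relative to β-actin, mean ± SD of three experiments.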

[2] = target: Cellular tumor antigen p53 (Homo sapiens) (UniProt P04637); experiment: Induction of p53 phosphorylation at Ser15 in human SMMC7721 cells after 72 hrs by Western blot analysis; format: cell-based
How it was run: (§2)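 SMMC-7721 cells treated with vehicle, compound at 0.2, 0.8 or 3.2 μM, or ADM for 72 h. Lysates immunoblotted for H2AX pS139, p-p53 (Ser15), total p53 and β-actin, with ECL detection. Signals quantified by densitometry relative to β-actin, mean ± SD of three experiments.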

SGC-7901 = experiment: Potency index, ratio of ADM IC50 to compound IC50 for human SGC7901 cells; format: functional
[3] = Acute toxicity in ICR mouse assessed as survival at 200 mg/kg, ip measured on day 14; format: organism-based; conditions: in vivo
How it was run: (§3)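 Female ICR mice, 10 per group, single intraperitoneal injection at 488.3, 390.6, 312.5, 250 or 200 mg/kg, or vehicle control. Survival, eating, drinking, body weight and activity were monitored for up to 14 days after dosing. MTD was defined as the highest dose giving no drug-related moribund state or death, with temporary body-weight loss within 20%. LD50 was calculated from mortality.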

[4] = Acute toxicity in ICR mouse assessed as survival at 488.3 mg/kg, ip measured on day 14; format: organism-based; conditions: in vivo; how it was run: as §3
SMMC-7721 [5] = experiment: Antiproliferative activity against human SMMC7721 cells assessed as inhibition of cell proliferation at 25 uM after 72 hrs by MTT assay relative to control; format: functional; conditions: SMMC-7721, 72 h
How it was run: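 Cells in DMEM with 10% FBS, plated at 10^4 cells/mL, adhered overnight. Treated at 25 μM for 72 h. MTT added for the last 4 h, formazan dissolved in DMSO, A570 read. Inhibition expressed as percent of untreated. Mean + SD from three separate measurements.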

SMMC-7721 [6] = experiment: Antitumor activity against human SMMC7721 cells xenografted in ip dosed BALB/c mouse assessed as tumor growth inhibition measured every 3 days up to 19 days post dose; format: functional, organism-based
How it was run: (§4)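 Female BALB/c nude mice, 5-6 weeks old, inoculated subcutaneously with 10^6 SMMC-7721 cells. At 50-100 mm³ tumours, mice were randomized to ip compound (15 or 30 mg/kg), ADM (15 mg/kg) or vehicle, n = 6 per group. Caliper volume ½(L×W²) measured every 3 days to day 19, with body weight monitored. Tumours excised and weighed at the end.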

SMMC-7721 [7] = experiment: Induction of DNA double stranded breaks in human SMMC7721 cells assessed as increase in H2AX phosphorylation at S139 after 72 hrs by Western blot analysis; format: functional, cell-based; how it was run: as §2
SMMC-7721 [8] = experiment: Induction of apoptosis in human SMMC7721 cells assessed as increase in cleaved caspase-3 expression at 3.2 uM after 72 hrs by Western blot analysis relative to control; format: functional, cell-based; how it was run: as §1
SMMC-7721 [9] = experiment: Antiproliferative activity against human SMMC7721 cells after 72 hrs by MTT assay; format: functional, cell-based; conditions: SMMC-7721, 72 h
How it was run: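 Cells in DMEM with 10% FBS, 10^4 cells/mL, adhered overnight at 37 °C, 5% CO2. Treated in triplicate with a range of concentrations for 72 h. MTT (5 mg/mL solution) added for the last 4 h, formazan dissolved in DMSO, absorbance read at 570 nm. IC50 calculated from percent inhibition. Mean ± SD of three independent experiments.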

Mus musculus = experiment: Acute toxicity in ICR mouse assessed as mouse mortality level at 200 to 312.5 mg/kg, ip measured on day 5 to 14 post dose; format: organism-based; conditions: in vivo; how it was run: as §3
SMMC-7721 [10] = experiment: Antitumor activity against human SMMC7721 cells xenografted in BALB/c mouse assessed as tumor growth inhibition at 15 mg/kg, ip measured after 19 days relative to control; format: functional; conditions: SMMC-7721, ip, 456 h, read-out: TGI; how it was run: as §4
HCT-116 = experiment: Potency index, ratio of 5-FU IC50 to compound IC50 for human HCT116 cells; format: functional

Sequence of Cellular tumor antigen p53 (Homo sapiens) (P04637 whole entry, looked up): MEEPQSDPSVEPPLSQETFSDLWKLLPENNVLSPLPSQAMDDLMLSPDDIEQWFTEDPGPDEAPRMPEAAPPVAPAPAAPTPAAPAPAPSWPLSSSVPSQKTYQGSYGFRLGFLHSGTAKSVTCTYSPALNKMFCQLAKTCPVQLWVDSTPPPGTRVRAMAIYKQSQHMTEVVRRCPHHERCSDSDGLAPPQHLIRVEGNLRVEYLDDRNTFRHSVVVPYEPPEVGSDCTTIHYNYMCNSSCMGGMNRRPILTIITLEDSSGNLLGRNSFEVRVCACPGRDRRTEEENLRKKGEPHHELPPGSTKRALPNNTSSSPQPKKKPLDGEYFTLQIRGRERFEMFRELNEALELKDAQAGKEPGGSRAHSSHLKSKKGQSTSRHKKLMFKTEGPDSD

COc1ccc(Oc2c(/C=N\OCc3c(Cl)c(-c4ccc(Cl)cc4)nn3C)c(C)nn2C)cc1
Activity (SMMC-7721 [1]): Dose-dependent effect | Activity [2]: Dose-dependent effect | Ratio IC50 (SGC-7901): 2 - 3 | survival at 14 day [3]: 100% | survival at 14 day [4]: 10% | inhibition at 25 µM (SMMC-7721 [5]): 80% | TGI (SMMC-7721 [6]): Dose-dependent effect | Activity (SMMC-7721 [7]): Dose-dependent effect | Activity (SMMC-7721 [8]): Active | IC50 (SMMC-7721 [9]): 760 nM | Activity (Mus musculus): Non-Toxic | inhibition in vivo at 15 mg/kg (SMMC-7721 [10]): 44% | Ratio IC50 (HCT-116): 17 - 50
